Consider 97 compounds from ChEMBL document CHEMBL4513216, “Probing the Open Global Health Chemical Diversity Library for Multistage-Active Starting Points for Next-Generation Antimalarials” (ACS Infect Dis, 2020).

Each structure is given as a SMILES string.

The series can be described thus: Toxicity liver stage against HepG2, at 10uM. To be noted: human, HepG2-A16-CD81EGFP cells; read-out: INHIBITION
On the set-up: test concentration 10 uM, cell line HepG2-A16-CD81EGFP. It counts as cell-based. Put shortly: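 Uninfected HepG2-A16-CD81EGFP cells, 3 × 10^3 per well, 1536-well, plated on prespotted compound at 10 μM final, parasite-free screening media added to match infected plates; puromycin 10 μM positive, DMSO 0.5% negative; run in parallel with 48 h PbLuc assay at 37 °C, 5% CO2; viability by CellTiter-Glo luminescence, normalized to controls.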
With `CCc1nnc(Nc2cc(C)nc(C3CCN(c4ncccn4)C3)n2)s1` (configuration not stated), the cytotoxicity at 10 µM worked out at 3.07%.

Regarding `CC(=O)NC(Cc1c[nH]c2cc(F)ccc12)C(=O)Nc1nonc1C` (configuration not stated), the cytotoxicity at 10 µM was -9.93%.

As to `CNC(=O)c1ccc(-c2ccc(CNS(=O)(=O)N(C)C)cc2)nc1C`, the cytotoxicity at 10 µM was -2.05%.

Take `OCC1(O)CCN(c2ncccc2C(F)(F)F)CC1`: the cytotoxicity at 10 µM is -13.6%.

With `Cc1nnc(CN(C)CCOc2cccc(Cl)c2)o1`, the cytotoxicity at 10 µM came to 12.8%.

For `CCc1noc(C(C)N(C)Cc2ccc(OC)c(OC)c2)n1` (configuration not stated), the cytotoxicity at 10 µM is -7.13%.

For the compound `Cc1ccc(N2CCCC(NCc3ccc(C)s3)C2)nn1` (configuration not stated), the cytotoxicity at 10 µM is -2.51%.

For the compound `CC(=O)c1c(N(C)C)ccnc1C(F)(F)F`, the cytotoxicity at 10 µM was 1.1%.

Turning to `Cc1nccn1-c1cncc(C2CCCN2Cc2ccccc2)n1` (configuration not stated), the cytotoxicity at 10 µM is -8.52%.

Regarding `Cn1c(=O)[nH]c(=O)n2c(CC(=O)Nc3c(Cl)cccc3Cl)cnc12`, the cytotoxicity at 10 µM is 8.52%.

As for `CN(Cc1cccnc1)CC1CC12CCCC2` (configuration not stated), the cytotoxicity at 10 µM is -0.243%.

In the case of `CCCNC(=O)N1CCC(Oc2cc(C)ccc2F)(C(=O)O)CC1`, the cytotoxicity at 10 µM was -23.8%.

For `Cn1cc(C2=CCN(CCCC(=O)Nc3ccc(C#N)cc3)CC2)cn1`, the cytotoxicity at 10 µM is -6.84%.

Turning to `c1coc(-c2noc(CN3CCCC(Cn4cncn4)C3)n2)c1` (configuration not stated), the cytotoxicity at 10 µM was -7.23%.

As to `CCNc1nnc(SCC(=O)N2CCN(Cc3ccc(Cl)s3)CC2)s1`, the cytotoxicity at 10 µM was 15.2%.

As for `CC(C)n1ccc(C(=O)N2CCCC(n3cncn3)C2)n1` (configuration not stated), the cytotoxicity at 10 µM is -0.312%.

For the compound `CC(C)c1nn(C)c(Cl)c1CNCC(O)c1cccc(F)c1` (configuration not stated), the cytotoxicity at 10 µM was -1.83%.

`CCc1ncc2c(n1)CN(c1cc(NCCO)nc(N)n1)C2`: the cytotoxicity at 10 µM was -4.49%.

With `CCc1cc(N(C)Cc2c(C)nn(C)c2C)n2nccc2n1`, the cytotoxicity at 10 µM turned out to be 0.613%.

As for `CCN(CCOC)C(=O)c1cc(COc2ccc3c(c2)CCCC3)on1`, the cytotoxicity at 10 µM was -146%.

`CC(C)CCC(C)NC(=O)Nc1ccccn1` (configuration not stated): the cytotoxicity at 10 µM turned out to be 5.28%.

Consider `Cc1cc(-c2cnc(N3CCCCCC3)nc2-c2cccnc2C)on1`, for which the cytotoxicity at 10 µM was -8.75%.

For the compound `O=C(NCC1CC1)C1=NOC2(CCN(S(=O)(=O)c3ccc(F)cc3)C2)C1` (configuration not stated), the cytotoxicity at 10 µM amounted to 3.25%.

As for `COc1ccc(S(=O)(=O)NCCC(O)c2cccs2)c(C)c1` (configuration not stated), the cytotoxicity at 10 µM is -1.13%.

On to `O=C(C1CCCO1)N1CCc2nnc(Cn3cccc3)n2CC1` (configuration not stated), for which the cytotoxicity at 10 µM was found to be 13.9%.

For `Cc1cc(S(=O)(=O)N2C[C@H](C3CC3)[C@@H](N)C2)c(C)s1`, the cytotoxicity at 10 µM is -2.36%.

For the compound `O=C(c1cccc(O)c1)N1C[C@@H](CN2CCCCC2)[C@@H](CO)C1`, the cytotoxicity at 10 µM is -2.88%.

`CC(C)N(C)[C@@H]1CCN(Cc2ccoc2)[C@H]1Cc1ccccc1`: the cytotoxicity at 10 µM is -2.57%.

As for `Cc1occc1CNC(=O)N(CCCO)C1CCc2ccccc21` (configuration not stated), the cytotoxicity at 10 µM is -0.842%.

As for `COc1c(C)cnc(CN2CCC(N(C)C(=O)C3CC3)CC2)c1C`, the cytotoxicity at 10 µM was -2.74%.

Regarding `Cc1nc(COCc2nc3c(o2)CN(C(=O)c2ccoc2)C3)cs1`, the cytotoxicity at 10 µM is -1.95%.

Regarding `CC(C)n1ncc2c1NC(=O)C(C#N)C21CCCC1` (configuration not stated), the cytotoxicity at 10 µM is -4.1%.

For `Cc1cc(F)ccc1N1CCCC(Nc2nccn3cnnc23)C1=O` (configuration not stated), the cytotoxicity at 10 µM was -6.62%.

On to `CC(NC1(CNC(=O)OC(C)(C)C)CCOCC1)c1ccccc1` (configuration not stated), for which the cytotoxicity at 10 µM is 3.63%.

On to `CN(C)C(=O)N1CCn2nc(CNC(=O)CCC(F)(F)F)cc2C1`, for which the cytotoxicity at 10 µM worked out at 5.6%.

Take `O=C(CN1CCCC1=O)NCc1cccnc1Oc1ccc(F)c(F)c1`: the cytotoxicity at 10 µM is 1.87%.

For `CCC(CO)N(Cc1ccsc1)Cc1c(C)nn(C)c1Cl` (configuration not stated), the cytotoxicity at 10 µM was determined as 17.8%.

For the compound `Cc1ncc2c(n1)CN(Cc1nc3c(F)cccc3[nH]1)CC2`, the cytotoxicity at 10 µM is -4.74%.

`Cc1cc(CNC(=O)N2CCN(c3ccccc3)CC2)no1`: the cytotoxicity at 10 µM came to 5.27%.

In the case of `CC(C)c1nn(C)c(N2CCOCC2)c1CNCCC(=O)N(C)C`, the cytotoxicity at 10 µM was -16.5%.

With `CCC(c1ccc(F)cc1)N1CCn2c(CO)nnc2C1` (configuration not stated), the cytotoxicity at 10 µM was -9.15%.

Turning to `CC(C)c1nnc(CNc2nc(-c3cccnc3)nc3c2CCC3)n1C`, the cytotoxicity at 10 µM was 8.74%.

Turning to `O=C1CCCN1Cc1nnc2n1CCN(Cc1ccoc1)CC2`, the cytotoxicity at 10 µM was 2.72%.

Take `Cn1cc(Br)cc(NC(=O)CC2CCC2)c1=O`: the cytotoxicity at 10 µM is -8.15%.

As to `Cc1cccc(C(C(=O)N(C)Cc2ccco2)N(C)C)c1` (configuration not stated), the cytotoxicity at 10 µM is 3.15%.

As to `Cc1ccn(CCC(=O)NCc2ccco2)n1`, the cytotoxicity at 10 µM is 5.94%.

Turning to `CC(=O)N1CCC(c2cncc(N3CCCCCC3)n2)CC1`, the cytotoxicity at 10 µM stood at 11.3%.

Regarding `O=C(NCCn1cccn1)C1CCC(=O)N(CC2CCCCC2)C1` (configuration not stated), the cytotoxicity at 10 µM was 6.8%.

`CC(=O)NCC(=O)N1CC[C@H](OCC2CC2)[C@@H]1Cc1cccnc1`: the cytotoxicity at 10 µM is -1.99%.

Take `O=C(N[C@@H]1CCNC[C@H]1O)c1cc(F)cc(Cl)c1`: the cytotoxicity at 10 µM is -3.12%.

Turning to `N#Cc1ccc(CN2CCN(Cc3ccncc3Cl)CC2=O)cc1`, the cytotoxicity at 10 µM stood at 6.43%.

As to `Nc1ncc(-c2ccc(Cl)cc2)c(C2CCCNC2)n1` (configuration not stated), the cytotoxicity at 10 µM was -7.64%.

With `CS(=O)(=O)N1CCN(c2cnnc(N3CCCC3)c2)CC1`, the cytotoxicity at 10 µM came to 2.24%.

As for `Cc1cc(NCc2nnc3n2CCCCC3)n2nc(C)c(C)c2n1`, the cytotoxicity at 10 µM was found to be 5.66%.

Turning to `CCOc1cc(C)nc(N2CCN(C(=O)c3cc[nH]n3)CC2)n1`, the cytotoxicity at 10 µM is -8.21%.

With `CN1C[C@@H]2COC[C@]2(C(=O)NCCc2cccs2)C1`, the cytotoxicity at 10 µM is 8.1%.

`N#Cc1ccc(CN2CCN(C(=O)C3CCC3)[C@@H]3CS(=O)(=O)C[C@@H]32)cc1`: the cytotoxicity at 10 µM is -9.78%.

As to `CN(C)C(=O)C1CCC2(CCN(Cc3ccc4ccccc4n3)CC2)O1` (configuration not stated), the cytotoxicity at 10 µM worked out at 5.09%.

Consider `Cc1cn2c(n1)CCC(NC(=O)CCn1cncn1)C2` (configuration not stated), for which the cytotoxicity at 10 µM is -5.72%.

On to `CCOc1ccccc1CN(CC)Cc1ccc(S(=O)(=O)NC)cc1`, for which the cytotoxicity at 10 µM is -0.943%.

Consider `Cc1ccc(-c2nc(CNS(=O)(=O)N(C)C)[nH]c2-c2ccccn2)cc1`, for which the cytotoxicity at 10 µM was -0.678%.

On to `COCCN1C(=O)[C@@H]2CC[C@H]1CN(S(=O)(=O)c1cccc(Cl)c1)C2`, for which the cytotoxicity at 10 µM amounted to 20.5%.

Turning to `COc1ccc(CNC(=O)N2CCC(Cc3cnn(C)c3)C2)cc1C` (configuration not stated), the cytotoxicity at 10 µM is -9.52%.

On to `O=C(Nc1cc(C(F)(F)F)c[nH]c1=O)N1CCCSCC1`, for which the cytotoxicity at 10 µM is -5.77%.

Turning to `Cc1ccc2nc(C3CCCN3Cc3scnc3C)[nH]c2c1` (configuration not stated), the cytotoxicity at 10 µM is 8.2%.

Turning to `CNc1cccc(C2CCCN(C(=O)c3ccncc3)C2)n1` (configuration not stated), the cytotoxicity at 10 µM is -4.02%.

Take `O=C(COCCc1ccccc1)N1CCCC(n2cccn2)C1` (configuration not stated): the cytotoxicity at 10 µM was -3.42%.

For the compound `CC(C)c1n[nH]c(C2CN(C(=O)c3cc4c(s3)CCC4)CCO2)n1` (configuration not stated), the cytotoxicity at 10 µM was -11%.

As to `CC(Cc1c(F)cccc1F)NC(=O)CSCC(N)=O` (configuration not stated), the cytotoxicity at 10 µM was -6.37%.

As to `CCn1cc(CN2CCCN(C(=O)c3ccc(C#N)cc3)CC2)cn1`, the cytotoxicity at 10 µM came out at 1.8%.

Take `CCOCC(=O)N1CCC(CSCc2ccco2)CC1`: the cytotoxicity at 10 µM was -7.36%.

With `O=C1N(CC2CC2)CCC12CCCN(c1ncc(F)cn1)C2` (configuration not stated), the cytotoxicity at 10 µM is 4.79%.

Take `Cc1ncsc1C(=O)N1CCc2[nH]nc(-c3ccc4c(c3)OCO4)c2C1`: the cytotoxicity at 10 µM was -141%.

For the compound `Cn1cc(CN2CCCC(c3nc(O)cc(-c4cccs4)n3)C2)cn1` (configuration not stated), the cytotoxicity at 10 µM is -5.89%.

As to `CCC1(c2ccc(NS(=O)(=O)c3cccs3)cc2)CCC(=O)NC1=O` (configuration not stated), the cytotoxicity at 10 µM is -8.55%.

`CN(Cc1ccc(CCC(C)(C)O)cc1)Cc1cccc(O)c1`: the cytotoxicity at 10 µM is -7.43%.

Take `CCOCCNS(=O)(=O)c1ccc2c3c1CCCN3C(=O)CO2`: the cytotoxicity at 10 µM was determined as 7.9%.

As to `CC(C)OCCNC1(c2ccc(F)cc2)CCOCC1`, the cytotoxicity at 10 µM was -4.78%.

On to `CN(C)c1ccc(-c2cc(C(=O)O)cc(S(=O)(=O)NC3CC3)c2)cc1`, for which the cytotoxicity at 10 µM stood at 16.5%.

Consider `CC(=O)N1CCC2(CC1)CC[C@@]1(C(=O)N(C)C)CN(S(C)(=O)=O)C[C@@H]21`, for which the cytotoxicity at 10 µM is -1.56%.

In the case of `CCS(=O)(=O)N1CCc2ncnc(C)c2CC1`, the cytotoxicity at 10 µM was -0.0192%.

On to `Cc1ccsc1C(Cc1ccccc1)NC(=O)CNC(=O)C1CC1` (configuration not stated), for which the cytotoxicity at 10 µM is 11.6%.

Regarding `Cc1nc(C)n(CC2CCCCN2Cc2ncc(C(C)(C)C)o2)n1` (configuration not stated), the cytotoxicity at 10 µM came out at 0.299%.

Take `CCCn1nc(C)c(CNC(=O)c2snnc2C)c1C`: the cytotoxicity at 10 µM was -15.5%.

As for `Cn1ccc(C(=O)N2CCCN(CCCc3ccccc3)CC2)cc1=O`, the cytotoxicity at 10 µM is -0.942%.

In the case of `CCCN(CCC)C(=O)c1cnn(C)c1C`, the cytotoxicity at 10 µM is -128%.

Turning to `Cc1cc2n(n1)CC(CNCc1ccccc1Cn1cccn1)CN2` (configuration not stated), the cytotoxicity at 10 µM was -13.3%.

In the case of `CC(C)n1cnc2c(-c3cccnc3)nc(C3CCNCC3)cc21`, the cytotoxicity at 10 µM was -114%.

As for `CN(CC1CC1)c1ccc2ccc(C(=O)NC3CCCCC3)cn12`, the cytotoxicity at 10 µM was -0.567%.

For `CSc1ccc(NC(=O)Cn2cc(N)cn2)cc1`, the cytotoxicity at 10 µM came to 0.14%.

In the case of `CC(C)C1CN(Cc2cnc(N(C)C)nc2)CCCN1CC1CC1` (configuration not stated), the cytotoxicity at 10 µM was -6%.

Take `N#Cc1cn(CC(=O)NC2CC2)c2ccc(Br)cc2c1=O`: the cytotoxicity at 10 µM was 27.4%.

As to `CNc1oc(-c2ccc(S(=O)(=O)N(C)C)o2)nc1C#N`, the cytotoxicity at 10 µM was -5.96%.

Turning to `CCc1nc(C(=O)N2CC(C(C)C)Nc3ccccc32)c[nH]1` (configuration not stated), the cytotoxicity at 10 µM was -0.0979%.

Turning to `CC(=O)N1[C@H](Cn2cncn2)C[C@@H]2CN(C(=O)NC3CC3)CC[C@@H]21`, the cytotoxicity at 10 µM is -5.16%.

For `Cc1cc(NCc2cc3n(n2)CCCN(S(C)(=O)=O)C3)ncn1`, the cytotoxicity at 10 µM is -14.3%.

With `Cc1ccc(N2Cc3cnn(Cc4ccc(F)cc4)c3C2)nn1`, the cytotoxicity at 10 µM is 0.209%.
